Test results published in ChEMBL document CHEMBL4732185, “Synthesis, biological evaluation and structure-activity relationship of novel dichloroacetophenones targeting pyruvate dehydrogenase kinases with potent anticancer activity” (Eur J Med Chem, 2021).
Calls of active or inactive are those of the source. The rule behind the calls is not given here.

Columns and labels:
HCT-116 = test: Antiproliferative activity against human HCT-116 cells assessed as growth inhibition after 72 hrs by MTT assay; assay type: functional, cell-based
Method in brief: (§1)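 MTT viability assay. Cancer lines seeded at 3000–6000 cells/well and L02 at 7000 cells/well, cultured overnight, then exposed to a full dose range for 72 h. MTT (0.5 mg/mL) added for 4 h, supernatant removed, formazan dissolved in DMSO, absorbance read at 570 nm. IC50 taken as the mean of three independent experiments. Cells grown in DMEM + 10% FBS, 37 °C, 5% CO2.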

SH-SY5Y = test: Antiproliferative activity against human SHSY-5Y cells assessed as growth inhibition after 72 hrs by MTT assay; assay type: functional, cell-based; method in brief: as §1
MCF7 [1] = test: Antiproliferative activity against human MCF7 cells assessed as growth inhibition after 72 hrs by MTT assay; assay type: functional, cell-based; method in brief: as §1
A549 [2] = test: Antiproliferative activity against human A549 cells assessed as growth inhibition after 72 hrs by MTT assay; assay type: functional, cell-based; method in brief: as §1
MCF7 [3] = test: Antiproliferative activity against human MCF7 cells assessed as growth inhibition at 1 uM after 72 hrs by MTT assay relative to control; assay type: functional; conditions: for inhibition of growth at 1 µM: read-out: GI
Method in brief: (§2)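 Single-concentration MTT screen on MCF-7 and A549 cells grown in DMEM + 10% FBS. Cells at 3000–6000/well, cultured overnight, then given compound in buffer with 1% DMSO for 72 h. MTT (0.5 mg/mL) added for 4 h, formazan dissolved in DMSO, A570 read. Percent inhibition reported as the average ± S.D. of three independent measurements.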

L02 = test: Cytotoxicity against human L02 cells assessed as reduction in cell viability after 72 hrs by MTT assay; assay type: cell-based; method in brief: as §1
A549 [4] = test: Antiproliferative activity against human A549 cells assessed as growth inhibition at 10 uM after 72 hrs by MTT assay relative to control; assay type: functional; conditions: for inhibition of growth at 10 µM: read-out: GI; method in brief: as §2
MCF7 [5] = test: Antiproliferative activity against human MCF7 cells assessed as growth inhibition at 10 uM after 72 hrs by MTT assay relative to control; assay type: functional; conditions: for inhibition of growth at 10 µM: read-out: GI; method in brief: as §2
PC-3 = test: Antiproliferative activity against human PC3 cells assessed as growth inhibition after 72 hrs by MTT assay; assay type: functional, cell-based; method in brief: as §1
A549 [6] = test: Antiproliferative activity against human A549 cells assessed as growth inhibition at 1 uM after 72 hrs by MTT assay relative to control; assay type: functional; conditions: for inhibition of growth at 1 µM: read-out: GI; method in brief: as §2
[7] = Inhibition of PDK (unknown origin) using RYHGHSMSDP as substrate after 30 mins by Kinase-Glo luminescent assay; parameters: species or system Homo sapiens
Homo sapiens [8] = organism: Homo sapiens; test: Inhibition of PDK (unknown origin) using RYHGHSMSDP as substrate at 1 uM after 30 mins by Kinase-Glo luminescent assay
A-375 [9] = test: Antiproliferative activity against human A375 cells assessed as growth inhibition after 72 hrs by MTT assay; assay type: functional, cell-based; method in brief: as §1
A549 [10] = test: Antiproliferative activity against human A549 cells assessed as reduction in cell viability after 24 hrs by MTT assay; assay type: functional, cell-based; conditions: A549, 24 h
Homo sapiens [11] = organism: Homo sapiens; test: Inhibition of PDK (unknown origin) using RYHGHSMSDP as substrate at 80 uM after 30 mins by Kinase-Glo luminescent assay
A-375 [12] = test: Induction of apoptosis in human A375 cells assessed as early apoptotic cells at 5 uM after 12 hrs by annexinV-FITC/propidium iodide staining based flow cytometric analysis (reference value: 0.87%); assay type: functional
A-375 [13] = test: Inhibition of PDK in human A375 cells assessed as reduction in phosphorylation of PDC E1alpha at ser293 residues at 5 uM after 24 hrs by Western blot analysis; assay type: cell-based
Method in brief: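 A375 cells in 6-well plates, treated 24 h. Lysed 15 min and spun 12000 rpm at 4 °C for 15 min. Protein equalized by BCA and denatured in SDS buffer at 100 °C for 8 min. Run on SDS-PAGE, transferred to nitrocellulose, blocked in 5% milk 2 h, primary antibody overnight, HRP anti-rabbit IgG 2 h, ECL detection.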

A-375 [14] = test: Induction of apoptosis in human A375 cells assessed as late apoptotic cells at 5 uM after 24 hrs by annexinV-FITC/propidium iodide staining based flow cytometric analysis (reference value: 0.63%); assay type: functional
A-375 [15] = test: Induction of apoptosis in human A375 cells assessed as early apoptotic cells at 5 uM after 24 hrs by annexinV-FITC/propidium iodide staining based flow cytometric analysis (reference value: 0.87%); assay type: functional
A-375 [16] = test: Induction of apoptosis in human A375 cells assessed as necrotic cells at 5 uM after 36 hrs by annexinV-FITC/propidium iodide staining based flow cytometric analysis (reference value: 1.63%); assay type: functional
A-375 [17] = test: Induction of apoptosis in human A375 cells assessed as necrotic cells at 5 uM after 24 hrs by annexinV-FITC/propidium iodide staining based flow cytometric analysis (reference value: 0.56%); assay type: functional
A-375 [18] = test: Induction of cell cycle arrest in human A375 cells assessed as accumulation at G2 phase at 5 uM after 24 hrs by propidium iodide staining based flow cytometric analysis (reference value: 10.02%); assay type: functional
A-375 [19] = test: Induction of apoptosis in human A375 cells assessed as late apoptotic cells at 5 uM after 36 hrs by annexinV-FITC/propidium iodide staining based flow cytometric analysis (reference value: 1.02%); assay type: functional
A-375 [20] = test: Induction of apoptosis in human A375 cells assessed as viable cells at 5 uM after 36 hrs by annexinV-FITC/propidium iodide staining based flow cytometric analysis (reference value: 94.15%); assay type: functional; conditions: read-out: Activity
A-375 [21] = test: Induction of cell cycle arrest in human A375 cells assessed as accumulation at S phase at 5 uM after 24 hrs by propidium iodide staining based flow cytometric analysis (reference value: 37.33%); assay type: functional
A-375 [22] = test: Induction of apoptosis in human A375 cells assessed as viable cells at 5 uM after 24 hrs by annexinV-FITC/propidium iodide staining based flow cytometric analysis (Rvb= 97.94%); assay type: functional; conditions: read-out: Activity
A-375 [23] = test: Induction of cell cycle arrest in human A375 cells assessed as accumulation at G1 phase at 5 uM after 24 hrs by propidium iodide staining based flow cytometric analysis (reference value: 52.65%); assay type: functional
A-375 [24] = test: Induction of apoptosis in human A375 cells assessed as late apoptotic cells at 5 uM after 12 hrs by annexinV-FITC/propidium iodide staining based flow cytometric analysis (reference value: 0.63%); assay type: functional
A-375 [25] = test: Induction of apoptosis in human A375 cells assessed as early apoptotic cells at 5 uM after 36 hrs by annexinV-FITC/propidium iodide staining based flow cytometric analysis (reference value: 3.2%); assay type: functional
A-375 [26] = test: Induction of apoptosis in human A375 cells assessed as necrotic cells at 5 uM after 12 hrs by annexinV-FITC/propidium iodide staining based flow cytometric analysis (reference value: 0.56%); assay type: functional
A-375 [27] = test: Induction of apoptosis in human A375 cells assessed as viable cells at 5 uM after 12 hrs by annexinV-FITC/propidium iodide staining based flow cytometric analysis (reference value: 97.94%); assay type: functional; conditions: read-out: Activity
[28] = Homo sapiens, HCT-116, 72 h, read-out: IC50
[29] = Homo sapiens, SH-SY5Y, 72 h, read-out: IC50
[30] = Homo sapiens, MCF7, 72 h, read-out: IC50
[31] = Homo sapiens, A549, 72 h, read-out: IC50
[32] = Homo sapiens, L02, 72 h, read-out: IC50
[33] = Homo sapiens, PC-3, 72 h, read-out: IC50
[34] = Homo sapiens, A-375, 72 h, read-out: IC50

Structure (SMILES) | IC50 (HCT-116; [28]) [µM] | IC50 (SH-SY5Y; [29]) [µM] | IC50 (MCF7 [1]; [30]) [µM] | IC50 (A549 [2]; [31]) [µM] | inhibition of growth at 1 µM (MCF7 [3]) [%] | IC50 (L02; [32]) [µM] | inhibition of growth at 10 µM (A549 [4]) [%] | inhibition of growth at 10 µM (MCF7 [5]) [%] | IC50 (PC-3; [33]) [µM] | inhibition of growth at 1 µM (A549 [6]) [%] | EC50 [7] [µM] | inhibition (Homo sapiens [8]) [%] | IC50 (A-375 [9]; [34]) [µM] | growth inhibition (GI) (MCF7 [3]) | also measured
CC(C)c1ccc(Nc2ccc(C(=O)C(Cl)Cl)cc2[N+](=O)[O-])cc1 | 0.7 | 1 | 1.21 | 0.33 | 38.6 | 1.5 | 97 | 94 | 0.38 | 75.2 | 0.34 | 80 | 0.9 | – | –
O=C(c1ccccc1)C(Cl)Cl | 12.9 | 17.7 | 21.4 | 18.7 | – | 19.7 | 55.2 | 42.2 | 23.1 | – | > 80 | – | 16.9 | inactive | IC50 (A549 [10]): 15.9 µM; growth inhibition (GI) (A549 [6]): inactive; inhibition (Homo sapiens [11]): 36.6%
CC(C)(O)c1ccc(Nc2ccc(C(=O)C(Cl)Cl)cc2[N+](=O)[O-])cc1 | 1.5 | 2.3 | 2.98 | 3.1 | 33.9 | 7.8 | 96.3 | 92.8 | 2.34 | 37.9 | 1.49 | 48.8 | 1.8 | – | –
CC(C)Oc1ccc(C(=O)C(Cl)Cl)cc1[N+](=O)[O-] | 6.2 | 5.6 | 7.8 | 3.5 | – | 16.9 | 98.2 | 73.4 | 8.7 | 18.7 | 0.33 | 72.4 | 4.9 | inactive | Activity (A-375 [12]): 2.43%; inhibition (A-375 [13]): Active; Activity (A-375 [14]): 6.83%; Activity (A-375 [15]): 4.71%; Activity (A-375 [16]): 2.31%; Activity (A-375 [17]): 4.29%; Activity (A-375 [18]): 11.01%; Activity (A-375 [19]): 18.83%; viability at 5 µM (A-375 [20]): 68.9%; Activity (A-375 [21]): 30.65%; viability at 5 µM (A-375 [22]): 84.2%; Activity (A-375 [23]): 58.34%; Activity (A-375 [24]): 2.66%; Activity (A-375 [25]): 6.6%; Activity (A-375 [26]): 3.77%; viability at 5 µM (A-375 [27]): 91.1%
CC(C)(C)c1ccc(Nc2ccc(C(=O)C(Cl)Cl)cc2[N+](=O)[O-])cc1 | 0.5 | 1.1 | 1.9 | 1.2 | 41.2 | 5.9 | 93.2 | 96.4 | 0.47 | 48.8 | 0.55 | 65.8 | 0.9 | – | –
CN(C)C(=O)c1ccc(S(=O)(=O)c2ccc(NC(=O)[C@@](C)(O)C(F)(F)F)c(Cl)c2)cc1 | – | – | – | – | – | – | – | – | – | – | 0.053 | 98.7 | – | inactive | IC50 (HCT-116; hct-116): Not Active; IC50 (SH-SY5Y; sh-sy5y): Not Active; IC50 (MCF7 [1]; mcf7): Not Active; IC50 (A549 [2]; a549): Not Active; IC50 (L02; l02): Not Active; growth inhibition (GI) (A549 [4]): inactive; growth inhibition (GI) (MCF7 [5]): inactive; IC50 (PC-3; pc-3): Not Active; growth inhibition (GI) (A549 [6]): inactive; IC50 (A-375 [9]; a-375): Not Active
O=C([O-])C(Cl)Cl.[Na+] [SODIUM DICHLOROACETATE] | 9800 | 17400 | 13400 | 19500 | – | 21700 | – | – | 15700 | – | – | – | 20100 | – | –
